Source: PubChem (several laboratories)
An excerpt weighted towards active compounds, which were near 2.7% of everything screened.
MsrA act: activators of bovine methionine sulfoxide reductase A; AID 602163; purified bovine MsrA, absorbance read-out; actives 0.3% (n = 360,000); activation, % at 10.6 µM; in the data active means activation above about 7.5%;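 further: 0% = vehicle and 100% = reference activator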
ASAP1 inh: ASAP1 ArfGAP inhibition; Q9ULH1; ASAP1-stimulated ARF1 GTP hydrolysis, GDP FP detection; inhibition, % at 16.5 µM; actives 0.19% (n = 360,000); AID 624377; in the data active means inhibition above about 25%;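 further: 0% = vehicle with enzyme and substrate and 100% = no enzyme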
ARFGAP1 inh: inhibitors of rat ARFGAP1; Arfgap1-stimulated ARF1 GTP hydrolysis, GDP FP detection; inhibition, % at 16.5 µM; actives 0.26% (n = 360,000); AID 651572;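 active means inhibition above a per-plate limit, mean inhibition of low control wells plus 3 SD, cut at about 25% in these data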;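 further: 0% = DMSO wells with enzyme and 100% = wells lacking Arfgap1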
Target sequence (Q62848 1-136 limits assumed): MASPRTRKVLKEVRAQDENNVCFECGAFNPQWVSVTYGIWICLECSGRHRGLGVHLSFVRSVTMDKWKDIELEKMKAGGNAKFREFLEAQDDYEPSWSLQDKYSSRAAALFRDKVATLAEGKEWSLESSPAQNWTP
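system = rat Arfgap1 catalytic domain, aa 1-136 | technique = FP, GDP Alexa 633 tracer displaced from anti-GDP antibody, 620/688 nm | compound = one concentration, 16.5 µM, DMSO 1.26% | medium = HEPES-based buffer, pH 7.5 | timing = compound-enzyme preincubation 20 min, reaction 120 min, detection 60 min, 25 °C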
NR1D1 modulator: Rev-erb alpha (human) modulation | Rev-erbα–FITC-DNA binding, fluorescence polarization, 90 min | P20393 | actives 0.79% (n = 370,000) | activity, % at 10 µM;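 active means activity above about 14%, limit read from the data; passing the limit was not always enough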;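 further: 0% = DMSO wells with 35 nM protein and 100% = DMSO wells with 750 nM protein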
HGIII-sPLA2 inh: Blocks human group III sPLA2 activity; Q9NZ20; QFRET BODIPY PC-A2 liposome hydrolysis, fluorescence; inhibition, % at 12.2 µM; actives 0.56% (n = 370,000);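 active means inhibition above mean plus 3 SD of compounds lying within the high and low control bounds, cut at about 19% in these data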;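 further: 0% = median of test compound wells and 100% = no enzyme DMSO wells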
Target sequence (Q9NZ20 whole entry, looked up): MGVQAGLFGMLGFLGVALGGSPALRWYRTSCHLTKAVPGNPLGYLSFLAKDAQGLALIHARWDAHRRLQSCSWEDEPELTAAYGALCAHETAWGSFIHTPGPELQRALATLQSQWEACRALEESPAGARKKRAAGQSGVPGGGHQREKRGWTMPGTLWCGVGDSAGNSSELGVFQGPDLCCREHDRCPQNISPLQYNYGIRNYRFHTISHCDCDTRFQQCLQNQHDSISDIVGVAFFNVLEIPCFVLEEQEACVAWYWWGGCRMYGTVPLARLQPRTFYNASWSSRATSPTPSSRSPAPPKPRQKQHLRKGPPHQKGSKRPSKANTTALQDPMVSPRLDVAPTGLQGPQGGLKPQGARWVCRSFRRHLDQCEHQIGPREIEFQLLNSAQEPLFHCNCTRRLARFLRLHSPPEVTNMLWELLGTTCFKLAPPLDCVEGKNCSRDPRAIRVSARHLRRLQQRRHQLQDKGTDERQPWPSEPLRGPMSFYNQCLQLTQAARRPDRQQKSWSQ
MsrA inhibitor: bovine MsrA inhibition | inhibition, % at 15.5 µM | actives 0.75% (n = 360,000) | purified bovine MsrA, absorbance read-out; in the data active means inhibition above about 4.5%;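 further: 0% = vehicle wells with enzyme and 100% = reference inhibitor wells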
NR1D1 mod conf: confirmation of modulators of human Rev-erb alpha DNA binding | activation, % at 25 µM | actives 61% (n = 3,000) | Rev-erb alpha FITC-DNA binding, fluorescence polarization, 90 min | shares compounds with NR1D1 modulator;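 active means activation at or above a set limit, or at least 3 SD above the negative control mean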;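 further: 0% = 35 nM protein with DMSO and 100% = 750 nM protein high control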
RORg counter: affects RORgamma DNA binding in a Rev-erb alpha counter-screen | shares compounds with NR1D1 modulator | IC50, µM | actives 8% (n = 910) | purified RORgamma protein-FITC-DNA binding, fluorescence polarization;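 active means Compounds whose fitted half-maximal concentration for disrupting protein-DNA binding is below 10 micromolar; the record names Rev-erb in its text, so the target is in doubt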
* marks the source's active call; other numbers are inactive results; nt = no result given; + = active, no number.

SMILES	MsrA act	ASAP1 inh	ARFGAP1 inh	NR1D1 modulator	HGIII-sPLA2 inh	MsrA inhibitor	NR1D1 mod conf	others
COC(=O)C1CN(Cc2ccc(OC)cc2)CCS(=O)(=O)N1Cc1cn(Cc2ccc(C)cc2)nn1 (stereo not drawn)	nt	nt	nt	8	-7	nt	nt
CCN(CC)C(=O)Cn1ncc2c1-c1ccccc1OC2	-11	-5	16	-2	10	2	nt
COc1ccc(CC(=O)Nc2nn(C)c3nc4c(C)cccc4cc23)cc1	-7	0	4	28*	0	-1	11
COc1ccc(CCn2c(-c3ccc(OC)cc3)nc3c(c(=O)c4ccccc4n3C)c2=O)cc1	-3	-18	-8	50*	12	1	31*	RORg counter=>40
CCC(=O)Nc1cccc(NC(=S)NC(=O)c2ccc(Cl)cc2)c1	-5	2	5	-2	3	0	nt
O=[N+]([O-])c1ccc(Oc2cccc(F)c2)c2ccncc12	-3	3	5	14*	3	2	9
COc1ccc2ccccc2c1C=NNC(=O)c1cc(-c2ccc(C)c(C)c2)n[nH]1	nt	nt	nt	-16	-13	nt	nt
COC(=O)c1cccc(Cn2ccc3ccc(-c4ccc5ccn(Cc6cccc(C(=O)OC)c6)c5c4)cc32)c1	nt	nt	nt	51*	6	nt	1
CCc1nc2c(OCCn3cccc3)cccn2c1N(C)C(=O)c1ccco1	-3	2	-6	-2	-5	1	nt
O=[N+]([O-])c1ccc(O)c(-c2cc(C(F)(F)F)nc(-c3ccccc3)n2)c1	-4	-7	7	133*	-1	-1	159*	RORg counter=8*
O=C(/C=C/c1ccc(OCCCF)cc1)Nc1ccnc(-c2cccnc2)n1	-2	1	-3	24*	-4	0	22*
CCOc1ccccc1NC(=O)CSc1ncnc2c1oc1ccccc12	-8	4	-14	+	1	-1	+
Cc1c(C(=O)N2CCCC2)sc(NC(=O)c2cccs2)c1C#N	-4	-6	-1	3	4	3	nt
CNc1c2cccc(C)c2nc2c(C(=O)NCCN(C)C)cccc12	0	-9	0	15*	-24	0	8
Cc1ccc(S(=O)(=O)NCC(=O)OCc2cc(=O)oc3cc(C)ccc23)cc1	0	9	11	2	0	1	nt
COc1ccc(NC(=O)N(CCc2c(C)[nH]c3ccccc23)Cc2cccs2)cc1OC	nt	nt	nt	8	-22	nt	nt
CC1=NN(c2ccccc2)C(=O)/C1=C/C=C/C=C/N(C)C	-1	12	-7	51*	6	0	53*
CCOc1ccc(/C(CCC(=O)O)=N/NC(=S)NC(C)C)cc1	-9	3	-12	-2	0	0	nt
O=C(NC1CCCCN(Cc2cccc(Cl)c2)C1=O)c1cccc([N+](=O)[O-])c1 (stereo not drawn)	nt	nt	nt	1	-1	nt	nt
O=C(Nc1ccc2c(c1)C(=O)NC2=O)c1cccc(Cl)c1	-1	1	-1	16	-6	1	nt
Cc1ccc(CNc2nc3ccccc3n3nnnc23)cc1	-4	7	3	115*	-8	1	71*	RORg counter=>40
CC(C)c1ccc(S(=O)(=O)/N=C2\C=C(NS(=O)(=O)c3ccccc3)C(=O)c3ccccc32)cc1	-1	10	-12	-2	-6	2	nt
Cc1cc(C)c2c(=O)[nH]c(SCC(=O)c3ccc(F)c(C)c3)nc2n1	-5	-16	-1	35*	-1	1	24*
O=C(O)c1ccc(/C=N/Nc2nc3ccccc3[nH]2)cc1	-4	-16	-5	1	1	2	nt
Cc1ccc(NC(=O)CSc2nc3ncc(Br)cc3[nH]2)cc1C	-4	6	-11	195*	-2	-1	186*	RORg counter=>40
SMILES	MsrA act	ASAP1 inh	ARFGAP1 inh	NR1D1 modulator	HGIII-sPLA2 inh	MsrA inhibitor	NR1D1 mod conf	others
C[N@+]12CCCC[C@@H]1CCC(=C(c1cccs1)c1cccs1)C2	nt	nt	nt	0	nt	nt	nt
O=C(COc1ccccc1)Nc1nc2cc3c(cc2s1)OCO3	-5	0	1	41*	-3	0	15
CC(C)C(=O)NC(c1ccco1)c1ccc2cccnc2c1O (stereo not drawn)	-3	0	-7	-1	12	0	nt
Cc1ccc(C(=O)N2N=C(c3ccccc3O)CC2c2ccccc2)cc1 (stereo not drawn)	-10	8	12	38*	14	1	25*
COc1cc(C(C)=O)ccc1OCC(=O)NC(=O)Nc1ccc(C)cc1C	1	-10	-1	28*	-2	0	-6
COc1ccc(C(=O)c2ccc(OC)c(Br)c2)cc1Br	-2	-11	3	113*	3	0	77*	RORg counter=>40
COc1cc(/C=C(\C#N)C(=O)Nc2cc(C(F)(F)F)ccc2Cl)ccc1OCC(=O)Nc1cccc(C(F)(F)F)c1	-8	0	-4	34*	-13	-1	19*
Cc1nc(NC(=O)C(C)(C)C)sc1C(=O)Cn1cc(-c2ccc(C(C)(C)C)cc2)nn1	-4	-2	-20	-3	-31	1	nt
O=c1c2ccccc2[nH]n1[C@@H](Cc1ccccc1)Cn1cc(-c2ccc(-c3ccccc3)cc2)nn1	nt	nt	nt	-2	-12	nt	nt
CCN(CC)C(=O)CC[C@H]1CC[C@]2(CCCN(C(=O)C(C)(C)C)C2)O1	nt	nt	nt	-5	4	nt	nt
Cc1ccc2nc(NCCc3ccc(Cl)cc3)c3nncn3c2c1	-3	2	8	28*	-4	0	8
COc1ccc(OC)c(/C=C/c2ccc3cccc(O)c3n2)c1	-18	3	6	4	7	2	nt
CCOC(=O)[C@]12CCCC=C1N(Cc1ccc3c(c1)OCO3)C(=O)[C@H](CC(=O)N1CCCC1)C2	-1	-10	4	-2	-4	-1	nt
COCCCNC(=O)c1ccc2c(=O)n(Cc3ccccc3OC)c(=S)[nH]c2c1	0	-20	0	3	8	0	nt
CCOc1ccc2c(c1)nc(SCC(=O)c1ccc(Br)s1)n2C	-8	11	-1	25*	4	1	14
CN1CCN(c2ccccc2NC(=O)c2ccc(N3CCCC3)c([N+](=O)[O-])c2)CC1	-4	12	6	16*	-12	1	9
O=C(CSc1nc2c(c(C(F)(F)F)n1)CCc1ccccc1-2)NCc1ccc(F)cc1	5	-1	1	60*	6	0	13
